Laboratory results taken from ChEMBL document CHEMBL1144562, “Synthesis of a new class of 2-anilino substituted nicotinyl arylsulfonylhydrazides as potential anticancer and antibacterial agents” (2007).
Values after ≈ are worked out from the molar mass of the structure shown.

Experiments:
Assay type in all cases: functional
RXF 393 = assay: Antitumor activity against RXF393 cells; conditions: Homo sapiens; for TGI: read-out: Log TGI (converted)
SW-620 = assay: Antitumor activity against SW620 cells; conditions: Homo sapiens; for CC50: read-out: Log LC50 (the source's name) (converted); for TGI: read-out: Log TGI (converted)
Summary of the method: (§1)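 Tested in the NCI 60-human-tumour-cell-line panel at five concentrations, in 10-fold dilutions from 10^-4 to 10^-8 M. Three parameters were taken from the dose-response data, each as log10 of the molar concentration: GI50 (50% net growth inhibition), TGI (total growth inhibition) and LC50 (50% net cell death).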

SN12C = assay: Antitumor activity against SN12C cells; conditions: Homo sapiens; for TGI: read-out: Log TGI (converted); summary of the method: as §1
[1] = Antitumor activity against LOX IMV1 cells; conditions: Homo sapiens; for TGI: read-out: Log TGI (converted)
COLO 205 = assay: Antitumor activity against COLO205 cells; conditions: Homo sapiens; for TGI: read-out: Log TGI (converted)
EKVX = assay: Antitumor activity against EKVX cells; conditions: Homo sapiens; for TGI: read-out: Log TGI (converted)
NCI-H23 = assay: Antitumor activity against NCI-H23 cells; conditions: Homo sapiens; for TGI: read-out: Log TGI (converted)
SNB-75 = assay: Antitumor activity against SNB75 cells; conditions: Homo sapiens; for CC50: read-out: Log LC50 (the source's name) (converted); for TGI: read-out: Log TGI (converted); summary of the method: as §1
NCI/ADR-RES = assay: Antitumor activity against NCI/ADR-RES cells; conditions: Homo sapiens; for TGI: read-out: Log TGI (converted)
SK-MEL-2 = assay: Antitumor activity against SK-MEL-2 cells; conditions: Homo sapiens; for TGI: read-out: Log TGI (converted)
OVCAR-8 = assay: Antitumor activity against OVCAR8 cells; conditions: Homo sapiens; for CC50: read-out: Log LC50 (the source's name) (converted); for TGI: read-out: Log TGI (converted)
MDA-MB-435 = assay: Antitumor activity against MDA-MB-435 cells; conditions: Homo sapiens; for TGI: read-out: Log TGI (converted)
OVCAR-5 = assay: Antitumor activity against OVCAR5 cells; conditions: Homo sapiens; for CC50: read-out: Log LC50 (the source's name) (converted); for TGI: read-out: Log TGI (converted)
Bacillus subtilis = assay: Antibacterial activity against Bacillus subtilis MTCC 441 after 18 hrs; conditions: MTCC 441, 18 h
Summary of the method: (§2)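 Disc diffusion (Kirby–Bauer) on Mueller-Hinton agar inoculated with fresh bacteria at 1-5 × 10^4 cfu mL-1. Compounds were dissolved in DMF at a range of concentrations, and discs were placed in triplicate. Plates were incubated at 30 °C for 18 h. MIC was taken as the lowest concentration giving no visible bacterial growth on the plate.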

HCT-15 = assay: Antitumor activity against HCT15 cells; conditions: Homo sapiens; for TGI: read-out: Log TGI (converted)
TK-10 = assay: Antitumor activity against TK10 cells; conditions: Homo sapiens; for TGI: read-out: Log TGI (converted); summary of the method: as §1
UACC-62 = assay: Antitumor activity against UACC62 cells; conditions: Homo sapiens; for TGI: read-out: Log TGI (converted); summary of the method: as §1
SF-268 = assay: Antitumor activity against SF268 cells; conditions: Homo sapiens; for TGI: read-out: Log TGI (converted)
Escherichia coli = assay: Antibacterial activity against Escherichia coli MTCC 448 after 18 hrs; conditions: MTCC 448, 18 h; summary of the method: as §2
K562 = assay: Antitumor activity against K562 cells; conditions: Homo sapiens; for TGI: read-out: Log TGI (converted)
UO-31 = assay: Antitumor activity against UO31 cells; conditions: Homo sapiens; for TGI: read-out: Log TGI (converted); summary of the method: as §1
RPMI-8226 = assay: Antitumor activity against RPMI-8226 cells; conditions: Homo sapiens; for TGI: read-out: Log TGI (converted)
NCI-H522 = assay: Antitumor activity against NCI-H522 cells; conditions: Homo sapiens
IGROV-1 = assay: Antitumor activity against IGROV1 cells; conditions: Homo sapiens
[2] = read-out: Log LC50 (the source's name) (converted)

SMILES: O=C(NNS(=O)(=O)c1ccc(F)cc1)c1cccnc1Nc1ccc(Cl)cc1Cl
- GI50 (RXF 393): 11.5 µM
- LC50 (RXF 393): 66.1 µM
- TGI (RXF 393): 27.5 µM
- GI50 (SW-620): 28.8 µM
- CC50 (SW-620): > 100 µM
- TGI (SW-620): > 100 µM
- GI50 (SN12C): 17.8 µM
- LC50 (SN12C): 57.5 µM
- TGI (SN12C): 31.6 µM
- GI50 [1]: 32.4 µM
- LC50 [1]: > 100 µM
- TGI [1]: > 100 µM
- GI50 (COLO 205): 16.2 µM
- LC50 (COLO 205): > 100 µM
- TGI (COLO 205): 51.3 µM
- GI50 (EKVX): 29.5 µM
- LC50 (EKVX): > 100 µM
- TGI (EKVX): > 100 µM
- GI50 (NCI-H23): 36.3 µM
- LC50 (NCI-H23): > 100 µM
- TGI (NCI-H23): > 100 µM
- GI50 (SNB-75): 25.7 µM
- CC50 (SNB-75): > 100 µM
- TGI (SNB-75): > 100 µM
- GI50 (NCI/ADR-RES): 39.8 µM
- LC50 (NCI/ADR-RES): > 100 µM
- TGI (NCI/ADR-RES): > 100 µM
- GI50 (SK-MEL-2): 42.7 µM
- LC50 (SK-MEL-2): > 100 µM
- TGI (SK-MEL-2): > 100 µM
- GI50 (OVCAR-8): 26.9 µM
- CC50 (OVCAR-8): > 100 µM
- TGI (OVCAR-8): > 100 µM
- GI50 (MDA-MB-435): 85.1 µM
- LC50 (MDA-MB-435): > 100 µM
- TGI (MDA-MB-435): > 100 µM
- GI50 (OVCAR-5): 52.5 µM
- CC50 (OVCAR-5): > 100 µM
- TGI (OVCAR-5): > 100 µM
- MIC (Bacillus subtilis): 9 µg/mL (≈ 19.8 µM)
- GI50 (HCT-15): 26.9 µM
- LC50 (HCT-15): > 100 µM
- TGI (HCT-15): > 83.2 µM
- GI50 (TK-10): 33.9 µM
- LC50 (TK-10): > 100 µM
- TGI (TK-10): > 100 µM
- GI50 (UACC-62): 45.7 µM
- LC50 (UACC-62): > 100 µM
- TGI (UACC-62): > 100 µM
- GI50 (SF-268): 45.7 µM
- LC50 (SF-268): > 100 µM
- TGI (SF-268): > 100 µM
- MIC (Escherichia coli): 15 µg/mL (≈ 32.9 µM)
- GI50 (K562): 20 µM
- LC50 (K562): > 100 µM
- TGI (K562): 83.2 µM

SMILES: O=C(NNS(=O)(=O)c1ccc(Cl)cc1Cl)c1cccnc1Nc1ccc(Cl)cc1
- GI50 (RXF 393): 17 µM
- LC50 (RXF 393): > 100 µM
- TGI (RXF 393): 43.7 µM
- GI50 (SW-620): 28.2 µM
- CC50 (SW-620): > 100 µM
- TGI (SW-620): > 100 µM
- GI50 (SN12C): 31.6 µM
- LC50 (SN12C): > 100 µM
- TGI (SN12C): > 100 µM
- GI50 [1]: 20.9 µM
- LC50 [1]: > 100 µM
- TGI [1]: 46.8 µM
- GI50 (COLO 205): 12 µM
- LC50 (COLO 205): 49 µM
- TGI (COLO 205): 24.5 µM
- GI50 (EKVX): 26.3 µM
- LC50 (EKVX): > 100 µM
- TGI (EKVX): > 100 µM
- GI50 (UO-31): 37.2 µM
- LC50 (50% net cell death) (UO-31): > 100 µM
- TGI (UO-31): > 100 µM
- GI50 (NCI-H23): 17.4 µM
- LC50 (NCI-H23): > 100 µM
- TGI (NCI-H23): 42.7 µM
- GI50 (SNB-75): 22.4 µM
- CC50 (SNB-75): > 100 µM
- TGI (SNB-75): 85.1 µM
- GI50 (NCI/ADR-RES): 23.4 µM
- LC50 (NCI/ADR-RES): > 100 µM
- TGI (NCI/ADR-RES): 75.9 µM
- GI50 (SK-MEL-2): 18.6 µM
- LC50 (SK-MEL-2): 97.7 µM
- TGI (SK-MEL-2): 42.7 µM
- GI50 (OVCAR-8): 26.9 µM
- CC50 (OVCAR-8): > 100 µM
- TGI (OVCAR-8): 74.1 µM
- GI50 (MDA-MB-435): 27.5 µM
- LC50 (MDA-MB-435): > 100 µM
- TGI (MDA-MB-435): 81.3 µM
- GI50 (OVCAR-5): 26.3 µM
- CC50 (OVCAR-5): > 100 µM
- TGI (OVCAR-5): 77.6 µM
- MIC (Bacillus subtilis): 15 µg/mL (≈ 31.8 µM)
- GI50 (HCT-15): 33.1 µM
- LC50 (HCT-15): 100 µM
- TGI (HCT-15): > 100 µM
- GI50 (TK-10): 28.8 µM
- LC50 (TK-10): > 100 µM
- TGI (TK-10): 85.1 µM
- GI50 (UACC-62): 21.9 µM
- LC50 (UACC-62): > 100 µM
- TGI (UACC-62): 75.9 µM
- GI50 (RPMI-8226): 17.8 µM
- LC50 (RPMI-8226): > 100 µM
- TGI (RPMI-8226): 53.7 µM
- GI50 (SF-268): 36.3 µM
- LC50 (SF-268): > 100 µM
- TGI (SF-268): 100 µM
- MIC (Escherichia coli): 20 µg/mL (≈ 42.4 µM)
- GI50 (K562): 12.9 µM
- LC50 (K562): 50.1 µM
- TGI (K562): 25.7 µM

SMILES: CC(=O)Nc1ccc(S(=O)(=O)NNC(=O)c2cccnc2Nc2ccc(Cl)cc2)cc1
- GI50 (RXF 393): 37.2 µM
- LC50 (RXF 393): > 100 µM
- TGI (RXF 393): > 100 µM
- GI50 (SW-620): 7.59 µM
- CC50 (SW-620): > 100 µM
- TGI (SW-620): > 100 µM
- GI50 (SN12C): 58.9 µM
- LC50 (SN12C): > 100 µM
- TGI (SN12C): > 100 µM
- GI50 [1]: 24 µM
- LC50 [1]: > 100 µM
- TGI [1]: > 100 µM
- GI50 (COLO 205): 10.2 µM
- LC50 (COLO 205): > 100 µM
- TGI (COLO 205): 57.5 µM
- GI50 (EKVX): 49 µM
- LC50 (EKVX): > 100 µM
- TGI (EKVX): > 100 µM
- GI50 (UO-31): 91.2 µM
- LC50 (50% net cell death) (UO-31): > 100 µM
- TGI (UO-31): > 100 µM
- GI50 (SNB-75): 5.5 µM
- CC50 (SNB-75): > 100 µM
- TGI (SNB-75): > 100 µM
- GI50 (NCI-H522): 6.46 µM
- CC50 (NCI-H522; [2]): > 100 µM
- TGI (NCI-H522; read-out: Log TGI (converted)): > 100 µM
- GI50 (OVCAR-8): 36.3 µM
- CC50 (OVCAR-8): > 100 µM
- TGI (OVCAR-8): > 100 µM
- GI50 (MDA-MB-435): 3.24 µM
- LC50 (MDA-MB-435): > 100 µM
- TGI (MDA-MB-435): > 100 µM
- MIC (Bacillus subtilis): 17 µg/mL (≈ 37 µM)
- GI50 (HCT-15): 13.8 µM
- LC50 (HCT-15): > 100 µM
- TGI (HCT-15): > 100 µM
- GI50 (TK-10): 25.1 µM
- LC50 (TK-10): > 100 µM
- TGI (TK-10): > 100 µM
- GI50 (UACC-62): 8.91 µM
- LC50 (UACC-62): > 100 µM
- TGI (UACC-62): > 100 µM
- GI50 (RPMI-8226): 28.8 µM
- LC50 (RPMI-8226): > 100 µM
- TGI (RPMI-8226): > 100 µM
- GI50 (SF-268): 21.9 µM
- LC50 (SF-268): > 100 µM
- TGI (SF-268): > 100 µM
- MIC (Escherichia coli): 18 µg/mL (≈ 39.1 µM)
- GI50 (IGROV-1): 27.5 µM
- CC50 (IGROV-1; [2]): > 100 µM
- TGI (IGROV-1; read-out: Log TGI (converted)): > 100 µM
- GI50 (K562): 8.51 µM
- LC50 (K562): > 100 µM
- TGI (K562): > 100 µM
